Assay results pooled from the literature.
Lines come from different studies, so protocols differ.
Target: MAP kinase-activated protein kinase 5 (MAPKAPK5, Homo sapiens, UniProt Q8IW41)
Residues used in one study (Q8IW41 1-473): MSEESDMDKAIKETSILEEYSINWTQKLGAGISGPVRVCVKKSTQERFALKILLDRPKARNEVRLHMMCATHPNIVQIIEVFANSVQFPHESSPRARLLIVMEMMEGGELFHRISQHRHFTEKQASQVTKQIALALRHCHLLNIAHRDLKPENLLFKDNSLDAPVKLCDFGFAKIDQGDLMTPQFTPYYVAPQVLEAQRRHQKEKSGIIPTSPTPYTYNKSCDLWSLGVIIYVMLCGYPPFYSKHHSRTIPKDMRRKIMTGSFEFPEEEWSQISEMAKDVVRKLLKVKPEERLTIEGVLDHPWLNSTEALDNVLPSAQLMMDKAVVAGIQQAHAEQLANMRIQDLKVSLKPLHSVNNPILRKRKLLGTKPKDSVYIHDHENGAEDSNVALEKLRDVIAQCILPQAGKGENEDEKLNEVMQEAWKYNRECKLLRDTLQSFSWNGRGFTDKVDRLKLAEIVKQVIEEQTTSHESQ

`O=C(c1ccc(Nc2ncc(Cl)c(-c3cc4ccccc4s3)n2)cc1)N1CCC(N2CCCC2)CC1` has a remaining binding of 80% (binding, competition with immobilised ligand; 1 µM).
For `Cc1cnn2ncc(-c3ccnc(N(C)C)n3)c2c1`, the remaining binding was 77% (binding; 1 µM).
`O=C(NCCCN1CCOCC1)c1ccc(Nc2nccc(-c3cc4ccccc4s3)n2)cc1` gave a remaining binding of 82% (binding, competition with immobilised ligand; 1 µM).
`CN(C)CC#Cc1ccc(OCCCc2sc(N3CCc4cccc(C(=O)Nc5nc6ccccc6s5)c4C3)nc2C(=O)O)c(F)c1` has a remaining binding of 99% (cell-free assay, competition with immobilised ligand; 1 µM).
With `O=C(c1ccc(Nc2ncc(Cl)c(-c3ccc(Cl)s3)n2)cc1)N1CCC(N2CCCC2)CC1` the remaining binding was 100% (binding, competition with immobilised ligand; 1 µM).
`c1cncc(-c2cccc(Nc3nccc(NC4CCCCC4)n3)c2)c1` has a remaining binding of 100% (binding, competition with immobilised ligand; 10 µM).
`FC(F)(F)Oc1cccc(-c2cnc3ccc(-c4ccncc4)nn23)c1` gave a remaining binding of 71% (cell-free assay, competition with immobilised ligand; 5 µM).
For `Nc1ncc2c(n1)-c1c([nH]c3ccc(C#CC4CC4)cc13)CCCC2`, the remaining binding was 97% (binding, competition with immobilised ligand; 1 µM).
The remaining binding of `O=C(NCC1CCOCC1)c1n[nH]cc1NC(=O)c1c(F)cccc1F` is reported as 72% (binding, competition with immobilised ligand; 1 µM).
For `C[C@@H]1CCN(c2nccc(-c3cnn4ncccc34)n2)C1`, the remaining binding was 69% (binding; 1 µM).
For `C=CC(=O)N1CCC(C(=O)NCC(=O)N2CCN(c3nc(-c4cnc(N)nc4C(F)F)nc(N4CCOCC4)n3)CC2)CC1`, the remaining binding was 92% (binding, competition with immobilised ligand; 1 µM).
`CC(=O)Nc1c(C(C)=O)c(=O)n(C)c2nc(-c3ccc(Cl)cc3Cl)c(-c3ccc(Cl)cc3)cc12` has a remaining binding of 100% (cell-free assay, competition with immobilised ligand; 1 µM).
For `COc1cnc(Nc2cccc(S(N)(=O)=O)c2)nc1N1CCN(c2ccccc2)CC1`, the remaining binding was 96% (binding, competition with immobilised ligand; 1 µM).
With `CN(C(=O)c1ccccc1)c1cc(N(C)c2ccc3c(c2)CCc2ccc(C(=O)NCCN4CCOCC4)cc2C3=O)ccc1F` the remaining binding was 100% (cell-free assay, competition with immobilised ligand; 1 µM).
With `CC1CCCN1c1nccc(-c2cnn3ncccc23)n1` (stereo not shown) the remaining binding was 100% (binding; 1 µM).
`CCS(=O)(=O)c1cc2cc(C[C@](O)(CC(C)(C)c3ccc(F)cc3C(N)=O)C(F)(F)F)[nH]c2cn1` gave a remaining binding of 93% (cell-free assay, competition with immobilised ligand; 1 µM).
For `CN(C)c1nccc(-c2cnc3ncccn23)n1`, the remaining binding was 93% (binding; 1 µM).
The remaining binding of `CSc1cccnc1N1CCN(Cc2nc3ccccc3[nH]2)CC1` is reported as 84% (cell-free assay, competition with immobilised ligand; 1 µM).
With `CN(C)c1ncc(F)c(-c2cnn3ncccc23)n1` the remaining binding was 74% (binding; 1 µM).
